Columns and labels:
[1] = target: Kappa-type opioid receptor (Cavia porcellus) (UniProt P41144); experiment: Antagonistic activity expressed as IC50 ratio against ethylketazocine (EK) Opioid receptor kappa 1 in smooth muscle preparations; format: functional
How it was run: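 Electrically stimulated guinea pig ileum. The preparation was preincubated 15 min with test compound (100 nM) before challenge with a standard agonist: morphine for μ, ethylketazocine for κ. The ratio is agonist IC50 with antagonist divided by control IC50 of agonist alone (n ≥ 3).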

[2] = species: Cavia porcellus; experiment: (§1) Agonist activity (ability to decrease the twitch height of the electrically stimulated smooth muscle) in electrically stimulated guinea pig ileum(GPI); format: functional, Muscle tissue
How it was run: (§2)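 Electrically stimulated guinea pig ileum. Agonism read as a drop in twitch height. Compounds were first tested at 1 μM. Full agonists were then run at 4-6 concentrations to build a dose-response curve and give the IC50 for half-maximal response (n ≥ 3). Partial responders were reported as percent of maximal agonist response.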

[3] = species: Mus musculus; experiment: Agonist vas deferens(MVD); format: functional
How it was run: as §2, with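 “mouse vas deferens.” for “guinea pig ileum.”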

[4] = species: Cavia porcellus; experiment: as §1; format: functional, organism-based; settings: Muscle tissue; how it was run: as §2
[5] = target: Delta-type opioid receptor (Mus musculus) (UniProt P32300); experiment: Antagonistic activity expressed as IC50 ratio against DADLE-Opioid receptor delta 1 in smooth muscle preparations of mouse vas deferens(MVD); format: functional
How it was run: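 Electrically stimulated mouse vas deferens. The preparation was preincubated 15 min with test compound (100 nM) before challenge with the standard δ agonist DADLE. The ratio is DADLE IC50 with antagonist divided by control IC50 of DADLE alone (n ≥ 3).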

[6] = species: Cavia porcellus; experiment: Antagonist potency (Ke) was evaluated in guinea pig ileum(GPI); format: functional
How it was run: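 Antagonist potency came from IC50-ratio tests in which smooth muscle was preincubated 15 min with antagonist before agonist challenge.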

[7] = species: Cavia porcellus; experiment: Agonist activity (ability to decrease the twitch height of the electrically stimulated smooth muscle) in electrically stimulated guinea pig ileum (GPI); format: functional; how it was run: as §2

Chain of Delta-type opioid receptor (Mus musculus) (P32300 whole entry): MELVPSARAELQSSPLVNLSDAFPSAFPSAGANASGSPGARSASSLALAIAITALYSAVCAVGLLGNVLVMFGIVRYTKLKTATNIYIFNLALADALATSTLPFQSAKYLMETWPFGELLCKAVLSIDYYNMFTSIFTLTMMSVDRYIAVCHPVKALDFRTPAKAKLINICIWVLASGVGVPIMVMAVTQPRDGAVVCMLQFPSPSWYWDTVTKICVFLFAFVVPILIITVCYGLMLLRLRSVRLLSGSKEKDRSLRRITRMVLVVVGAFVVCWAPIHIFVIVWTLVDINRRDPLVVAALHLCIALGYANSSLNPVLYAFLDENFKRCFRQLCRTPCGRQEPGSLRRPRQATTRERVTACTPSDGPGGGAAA
Chain of Kappa-type opioid receptor (Cavia porcellus) (P41144 whole entry): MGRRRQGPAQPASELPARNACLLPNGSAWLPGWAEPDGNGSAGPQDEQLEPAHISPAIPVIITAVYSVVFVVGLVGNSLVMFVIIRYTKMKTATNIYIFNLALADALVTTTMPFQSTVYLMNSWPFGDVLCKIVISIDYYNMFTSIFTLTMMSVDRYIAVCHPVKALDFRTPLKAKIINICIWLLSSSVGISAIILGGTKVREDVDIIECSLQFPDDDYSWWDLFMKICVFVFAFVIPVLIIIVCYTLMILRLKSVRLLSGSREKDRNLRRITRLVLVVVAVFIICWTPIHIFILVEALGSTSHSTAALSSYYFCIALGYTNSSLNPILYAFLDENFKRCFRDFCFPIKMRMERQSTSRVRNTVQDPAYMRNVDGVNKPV

CN1CC[C@]23c4c5ccc(O)c4O[C@H]2C(=O)C2(Cc4ccccc4C2)C[C@@]3(O)[C@H]1C5 [SPIROINDANYLOXYMORPHONE]
IC50 ratio [1]: 1 | Max response [2]: 55%

Oc1ccc2c3c1O[C@H]1c4[nH]c5ccccc5c4C[C@@]4(O)[C@@H](C2)N(CC2CC2)CC[C@]314 [NALTRINDOLE]
Max response [3]: 37.1% | Max response [2]: 7.6%

CN1CCC23c4c5ccc(O)c4O[C@H]2C(=O)C2(Cc4ccccc4C2)CC3C1C5 (some centres not stated)
Max response [3]: 58.6% | IC50 [4]: 0.153 µM | IC50 ratio [5]: 0.85

Oc1ccc2c3c1O[C@H]1c4[nH]c5ccccc5c4CC4C(C2)N(CC2CC2)CCC341 (some centres not stated)
IC50 ratio [1]: 1.64 | Max response [3]: 22.6% | Ke [6]: 2.98 | Max response [7]: 16.85% | IC50 ratio [5]: 34.6

— ChEMBL document CHEMBL1131025, “14-Desoxy analogues of naltrindole and 7-spiroindanyloxymorphone: the role of the 14-hydroxy group at delta opioid receptors” (J Med Chem, 1998)
